Activity calls are given as the source filed them. The calls are words filed in the database; no cut-off is given here.
Tests used:
[1] = biological target: T1, Tyrosinase (Agaricus bisporus) (UniProt O42713); assay: Inhibition of mushroom tyrosinase assessed as oxidation of L-DOPA at 0.8 mM
T1 sequence (whole entry): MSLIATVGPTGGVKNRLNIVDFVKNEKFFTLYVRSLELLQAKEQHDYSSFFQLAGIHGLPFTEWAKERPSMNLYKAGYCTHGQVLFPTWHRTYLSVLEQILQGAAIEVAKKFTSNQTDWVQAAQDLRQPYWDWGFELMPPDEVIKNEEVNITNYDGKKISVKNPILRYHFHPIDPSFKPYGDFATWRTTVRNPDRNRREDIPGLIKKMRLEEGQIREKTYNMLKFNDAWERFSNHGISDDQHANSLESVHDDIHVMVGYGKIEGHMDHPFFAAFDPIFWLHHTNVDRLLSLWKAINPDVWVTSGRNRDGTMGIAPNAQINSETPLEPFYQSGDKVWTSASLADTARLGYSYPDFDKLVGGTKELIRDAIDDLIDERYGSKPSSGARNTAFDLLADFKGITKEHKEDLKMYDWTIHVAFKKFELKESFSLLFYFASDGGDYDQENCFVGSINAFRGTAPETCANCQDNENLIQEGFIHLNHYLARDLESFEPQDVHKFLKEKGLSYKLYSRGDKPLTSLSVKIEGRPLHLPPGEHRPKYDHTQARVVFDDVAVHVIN

[2] = biological target: T1, Tyrosinase (Agaricus bisporus); assay: Inhibition of mushroom tyrosinase assessed as oxidation of L-DOPA
[3] = biological target: T1, Tyrosinase (Agaricus bisporus); assay: Inhibition of mushroom tyrosinase assessed as oxidation of L-DOPA by Lineweaver-Burke plot analysis
Procedure, shortened: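 Mushroom tyrosinase (138 units) added to L-DOPA (1 ml of 2.5 mM stock) plus sample (DMSO solution diluted 30-fold) in 0.1 M phosphate buffer pH 6.8, after 10 min at 25°. Initial linear rate of dopachrome formation read at 475 nm; double-reciprocal plot of 1/V (1/ΔA475 per min).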

[4] = biological target: T1, Tyrosinase (Agaricus bisporus); assay: Inhibition of mushroom tyrosinase assessed as oxidation of L-DOPA preincubated for 5 mins before L-DOPA addition
Procedure, shortened: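 Enzyme (138 units) and sample pre-incubated in 0.1 M phosphate buffer pH 6.8 for 5 min at 25°. Then 0.4 ml of 6.3 mM L-DOPA stock added and the reaction followed at 475 nm for 4 min. Controls: no inhibitor with or without pre-incubation, and inhibitor without pre-incubation.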

C=CC/C=C\C/C=C\CCCCCCCc1cc(O)cc(O)c1
inhibition [1]: 88%
Activity [2]: Dose-dependent effect
ID50 [2]: 0.04 mM
Activity [3]: Active
Activity [4]: Active

CCCCCC/C=C\CCCCCCCc1cccc(O)c1C(=O)O
inhibition [1]: 15%
Activity [2]: Dose-dependent effect
ID50 [2]: 7.5 mM

CCCCCCCCCCCCCCCc1cccc(O)c1
Activity [1]: inactive

CCC/C=C\C/C=C\CCCCCCCc1cc(O)c(C)c(O)c1
inhibition [1]: 20%

C=CC/C=C\C/C=C\CCCCCCCc1cc(O)c(C)c(O)c1
inhibition [1]: 16%

C=CC/C=C\C/C=C\CCCCCCCc1cccc(O)c1C(=O)O (stereo in doubt; 5)
inhibition [1]: 45%
Activity [2]: Dose-dependent effect
ID50 [2]: 1.1 mM
Activity [3]: Active
Activity [4]: Active

O=C(O)c1ccccc1O
inhibition [1]: 23%
ID50 [2]: 3.9 mM

C=CC/C=C\C/C=C\CCCCCCCc1cccc(O)c1C(=O)O (stereo in doubt; 8)
inhibition [1]: 15%
Activity [2]: Dose-dependent effect
ID50 [2]: 4.2 mM

OC[C@H]1O[C@@H](Oc2ccc(O)cc2)[C@H](O)[C@@H](O)[C@@H]1O
ID50 [2]: 6.2 mM

CCCCCC/C=C\CCCCCCCc1cc(O)c(C)c(O)c1
inhibition [1]: 24%

CCCCCCCCCCCCCCCc1cc(O)cc(O)c1
inhibition [1]: 21%
Activity [2]: Dose-dependent effect

CCC/C=C\C/C=C\CCCCCCCc1cccc(O)c1C(=O)O
inhibition [1]: 15%
Activity [2]: Dose-dependent effect
ID50 [2]: 6 mM

Oc1cccc(O)c1
inhibition [1]: 34%
ID50 [2]: 1.2 mM

Source: ChEMBL document CHEMBL1149064, “Tyrosinase inhibitors from Anacardium occidentale fruits” (J Nat Prod, 1994)
